Assay results: ChEMBL document CHEMBL1833799, “Glionitrin B, a cancer invasion inhibitory diketopiperazine produced by microbial coculture” (2011)
The source made the active and inactive calls. The calls are words filed in the database; no cut-off is given here.

Columns and labels:
[1] = test system: DU-145; test: Cytotoxicity against human DU145 cells at 2.5 to 80 uM after 24 hrs by cell counting kit analysis; assay type: functional, cell-based
In short: (§1)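 DU145 cells cultured at 37 °C in humidified 5% CO2 with serum and penicillin/streptomycin. Cells treated with a range of compound concentrations for 24 h, then viability read with Cell Counting Kit-8 per the manufacturer. Viability expressed relative to an untreated group. Paclitaxel (0.1 μM) served as positive control.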

[2] = test system: DU-145; test: Cytotoxicity against human DU145 cells at 0.25 to 8 uM after 24 hrs by cell counting kit analysis; assay type: functional, cell-based; in short: as §1
[3] = test system: DU-145; test: Antiinvasive activity against human DU145 cells at 0.2 uM after 24 hrs by cell invasion assay; assay type: functional, cell-based
In short: (§2)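 DU145 prostate cancer cells grown at 37 °C, humidified 5% CO2, in medium with serum, 100 units/mL penicillin and 100 μg/mL streptomycin. Cells exposed to compound for 24 h, then in vitro invasiveness measured with a commercial cell invasion assay kit per the maker's protocol. Inhibition expressed relative to an untreated group.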

[4] = test system: DU-145; test: Antiinvasive activity against human DU145 cells at 15 to 60 uM after 24 hrs by cell invasion assay; assay type: functional, cell-based; in short: as §2
[5] = test system: DU-145; test: Inhibition of human DU145 cells invasion at 60 uM after 24 hrs by cell invasion assay; assay type: functional; conditions: DU-145, 24 h; in short: as §2
[6] = test system: DU-145; test: Decrease in MMP2 mRNA level in human DU145 cell by RT-PCR analysis; assay type: functional, cell-based
In short: (§3)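 DU145 cells were exposed to compounds for 18 h. Total RNA was isolated by spin column and reverse-transcribed to cDNA. PCR used 100 ng cDNA aliquots: 94 °C for 5 min, then 32 cycles of 94 °C for 30 s, 58 °C for 30 s and 72 °C for 1 min. Products were assessed for MMP-2 and MMP-9 transcript levels.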

[7] = test system: DU-145; test: Decrease in MMP9 mRNA level in human DU145 cell by RT-PCR analysis; assay type: functional, cell-based; in short: as §3
[8] = test system: DU-145; test: Antiinvasive activity against human DU145 cells after 24 hrs by cell invasion assay; assay type: functional, cell-based
In short: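 DU145 cells grown with serum, 100 units/mL penicillin and 100 μg/mL streptomycin at 37 °C in humidified 5% CO2. Cells were exposed to test compounds at the indicated concentrations for 24 h. In vitro invasiveness was then measured with a commercial cell invasion kit per the manufacturer's protocol and expressed as inhibition relative to an untreated group.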

[9] = test system: DU-145; test: Cytotoxicity against human DU145 cells at 0.1 uM after 24 hrs by cell counting kit analysis; assay type: functional
In short: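 DU145 cells were cultured in serum-supplemented medium with penicillin/streptomycin at 37 °C in 5% CO2. They were exposed to a range of compound concentrations for 24 h. Viability was read with the CCK-8 kit per the manufacturer's instructions and expressed as a percentage of an untreated group. Paclitaxel at 0.1 μM served as the positive control.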

Row | Compound | Activity [1] | Activity [2] | Activity [3] | inhibition at 60 µM [5] [%] | also measured
1 | CN1C(=O)[C@@]23Cc4ccc([N+](=O)[O-])cc4N2C(=O)[C@@]1(CO)SS3 | Active | Active | inactive | – | –
2 | CN1C(=O)[C@]23CC4=CC=C[C@H](O)[C@H]4N2C(=O)[C@@]1(CO)SS3 | Active | Active | inactive | – | –
3 | CS[C@]1(CO)C(=O)N2[C@H]3C(=CC=C[C@@H]3O)C[C@@]2(SC)C(=O)N1C [BIS(DETHIO)BIS(METHYLTHIO)GLIOTOXIN] | inactive | – | – | 22 | Activity [4]: inactive
4 | CS[C@@]1(CO)C(=O)N2c3cc([N+](=O)[O-])ccc3C[C@]2(SC)C(=O)N1C [GLIONITRIN B] | inactive | – | – | 46 | Activity [6]: Dose-dependent effect; Activity [7]: Dose-dependent effect; Activity [8]: Dose-dependent effect
5 | CC(=O)O[C@H]1C(=O)[C@@]2(C)[C@H]([C@H](OC(=O)c3ccccc3)[C@]3(O)C[C@H](OC(=O)[C@H](O)[C@@H](NC(=O)c4ccccc4)c4ccccc4)C(C)=C1C3(C)C)[C@]1(OC(C)=O)CO[C@@H]1C[C@@H]2O [PACLITAXEL] | – | – | – | – | Activity [9]: 18.9%
